FN deposit inh: inhibitors of fibronectin matrix deposition, primary screen, AH1F cells, Alexa488-fibronectin fluorescence, plate reader; AID 743247, 2014; AH1F fibroblasts, overnight; hit rate 0.086% among 350,000; inhibition, % at 12.6 µM;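 active means mean inhibition across replicates of 30% or more, regardless of how many single replicates reach that level; inconclusive means mean under 30% yet at least half of replicates reach 30%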
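Measured by – fluorescence 485/525 nm · System – AH1F fibroblast monolayer, labelled fibronectin deposition · Amount – 10000 cells per well · Buffer or medium – serum-reduced DMEM (2% serum) · Doses – single dose, pinned · Also added – fluorescent fibronectin at 24 nM final · Schedule – 1 h cell attachment, overnight exposure to compound and label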
Cneo AK release: Cryptococcus neoformans cell lysis inducers, primary screen, AK release luminescence, single concentration. C. neoformans lysis, adenylate kinase release luminescence, 4 h; normalised: neutral wells 0, clomiphene wells 100. lysis activity, % at 15 µM. hit rate 0.2% among 360,000. AID 651654, 2012;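 active means mean lysis activity across replicates of at least 80%, whatever share of replicates individually reach that level; inactive means mean lysis activity below 80%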
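Test system: log-phase Cryptococcus neoformans yeast cells; Quantity: yeast cell density of 5 × 10^6 cells/mL; Buffer or medium: YPD; Doses: single compound concentration per well; Timing: 4 h at 37 °C static, read 1 h later; Measured by: AK luminescence; Read-out basis: lysis from increased AK signal; Control set: Clomiphene as positive control.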
DENV2 CPE rescue: inhibitors of DENV2 cytopathic effect, primary screen, cell-based, plate reader, single concentration; DENV2-infected cells, cytopathic effect rescue; CPE inhibition, % at 9.99 µM; AID 651640, 2012; hit rate 1.7% among 350,000; in the data active means CPE inhibition above about 20%, passing the limit was not always enough; inconclusive means no clear call, values can overlap the other calls; tested in BHK-21 cells
PGC1a acetyl inh: inhibitors of PGC1a acetylation signal, primary screen, cell-based, U2OS, AlphaScreen, inhibitor mode; AlphaScreen anti-acetyl-lysine; with virally co-expressed GCN5 acetyltransferase; inhibition, % at 15.6 µM; hit rate 0.17% among 350,000; AID 651687, 2012;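 active means every replicate shows inhibition of at least 40%; inconclusive means mean inhibition at least 40% but some replicate below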
F508del corr: F508del CFTR correction, initial screen, CFBE line, single point. CFBE cells, YFP halide quenching; stimulated with forskolin plus potentiator P3; % fluorescence drop versus neutral controls. activity (quench increase), % at 7.58 µM. hit rate 0.36% among 350,000. AID 720511, 2013;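 active means mean added fluorescence quench of at least 8% versus neutral control, with both replicates also reaching 8%; inconclusive means only one of the mean or replicate conditions met; inactive means mean below 8% and not both replicates reaching 8%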;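 further: cells transiently co-express mutant CFTR-F508del with the halide-sensitive YFP; corrector assay measuring rescue of mutant channel to the surface after 24 h compound exposure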
Xi reactivation: activators of inactive X chromosome reactivation, primary screen, imaging, XiGFP fibroblasts, GFP high-content imaging, set 2 | XiGFP mouse fibroblasts, % GFP-positive cells imaging, 3 d; cells co-treated with 5-aza-dC sensitizer; scaled so ellipticine positive control = 100% | activation, % at 7.58 µM | hit rate 0.055% among 360,000 | AID 743238, 2013;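 active means mean normalized replicate activation at least 10% and every replicate at or above 10%; inconclusive means only one of the two criteria met; inactive means mean below 10% and not all replicates reach 10%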
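System: SV40-immortalized XiGFP fibroblast cells, line 68-5-11 / Incubation: 3-day compound exposure, then 15 min fixation at room temperature / Compound: single concentration per compound, delivered by pin transfer / Buffer or medium: DMEM plus 5-aza-dC sensitizer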
Each line names hits and unclear results; the compound was inactive in the other large screens. The list is not random: actives were taken first. Their share in the collection is about 1.9%.

O=C(N/N=C/c1cccc([N+](=O)[O-])c1)c1ccc2c(c1)OCCO2	none (no result: DENV2 CPE rescue, F508del corr, Xi reactivation)
c1ccc(-c2csc(-c3ccc(-c4csnn4)cc3)n2)cc1	DENV2 CPE rescue 54.2 (no result: Cneo AK release, PGC1a acetyl inh)
C[C@@H]1CCCCO[C@H](CN(C)Cc2ccc(C(F)(F)F)cc2)[C@@H](C)CN([C@@H](C)CO)C(=O)c2cc(NC(=O)c3ccccc3)ccc2O1	none (no result: FN deposit inh)
COc1ccc(S(=O)(=O)Nc2ccc3c(c2)C(=O)N([C@@H](C)CO)C[C@H](C)[C@H](CN(C)Cc2ccc(Cl)c(Cl)c2)O3)cc1	none (no result: FN deposit inh)
C[C@H](CO)N1C[C@H](C)[C@H](CN(C)C(=O)Cc2ccccc2)Oc2ncc(C3=CCCCC3)cc2C1=O	none (no result: FN deposit inh, Cneo AK release)
CC(C)(C)NC(=O)c1ccc(Sc2ccccc2)c([N+](=O)[O-])c1	PGC1a acetyl inh 80.8 (no result: FN deposit inh, Cneo AK release, DENV2 CPE rescue, F508del corr, Xi reactivation)
O=C(C[C@@H]1C[C@@H]2c3cc(NC(=O)CC4CC4)ccc3O[C@@H]2[C@@H](CO)O1)NCc1cc(F)ccc1F	none
C[C@@H]1CN([C@@H](C)CO)C(=O)c2cc(-c3cccc(F)c3)cnc2O[C@@H]1CN(C)C(=O)Nc1cc(F)ccc1F	DENV2 CPE rescue 26.1
C[C@@H]1CCCCO[C@H](CN(C)S(C)(=O)=O)[C@@H](C)CN([C@H](C)CO)C(=O)c2cc(NC(=O)CCC(F)(F)F)ccc2O1	DENV2 CPE rescue 116 (no result: FN deposit inh)
CC(C)C#Cc1ccc([C@H]2[C@H]3CN(CC4CC4)CCCCN3[C@H]2CO)cc1	none (no result: FN deposit inh)
CNC[C@H]1Oc2c(NS(=O)(=O)c3ccc(Cl)cc3)cccc2C(=O)N([C@@H](C)CO)C[C@@H]1C	DENV2 CPE rescue 94
C[C@H](CO)N1C[C@H](C)[C@H](CN(C)S(=O)(=O)c2ccc(Cl)cc2)Oc2ccc(NC(=O)Nc3ccc4c(c3)OCO4)cc2C1=O	DENV2 CPE rescue 29
C[C@@H]1CN([C@@H](C)CO)C(=O)c2cccc(NS(=O)(=O)c3cccs3)c2O[C@H]1CN(C)CC1CCCCC1	DENV2 CPE rescue 34 (no result: PGC1a acetyl inh)
CC(C)Nc1nc(NC(C)C)nc(C(=O)OCCO)n1	none
CCCC#Cc1ccc([C@@H]2[C@@H](CO)N3CCCCN(Cc4ccncc4)C[C@H]23)cc1	DENV2 CPE rescue 46.6 (no result: FN deposit inh)
Cc1ccc(C(=O)NC(=S)NNC(=O)c2ccccc2O)cc1	F508del corr 9.7 (no result: PGC1a acetyl inh)
Cc1cc(C)n(-c2ccc(NC(=O)C3CCCCN3C(=O)c3ccoc3)cc2)n1 (stereo not drawn)	DENV2 CPE rescue 36 (no result: FN deposit inh, PGC1a acetyl inh)
COc1ccc(S(=O)(=O)N(C)C[C@H]2Oc3c(NC(=O)Nc4ccccc4)cccc3C(=O)N([C@H](C)CO)C[C@H]2C)cc1	none (no result: FN deposit inh, Cneo AK release, DENV2 CPE rescue, Xi reactivation)
CC(C)(C)OC(=O)C[C@H]1C/C=C\C[C@H](CC(=O)N[C@H](CO)Cc2ccccc2)C(=O)N[C@H](C(C)(C)C)COC1=O	none
CCCNC(=O)Nc1ccc2c(c1)C(=O)N(C)C[C@H](OC)[C@H](C)CN(C)[C@@H](C)CO2	DENV2 CPE rescue 101
O=[N+]([O-])c1ccc2ncnc(N3CCN(Cc4ccc5c(c4)OCO5)CC3)c2c1	none
C[C@@H]1CN([C@H](C)CO)C(=O)c2cccc(NS(=O)(=O)c3ccc(Cl)cc3)c2O[C@@H]1CN(C)Cc1ccccc1	none (no result: FN deposit inh)
CNC[C@H]1OCCCC[C@H](C)Oc2ccc(NC(=O)NC(C)C)cc2C(=O)N([C@@H](C)CO)C[C@@H]1C	none
C[C@@H]1CN([C@H](C)CO)C(=O)Cc2cc(NC(=O)Cn3cnnn3)ccc2O[C@@H]1CN(C)CC1CCCCC1	DENV2 CPE rescue 22
COc1cccc(CNC(=O)[C@H]2CCCN2C(=O)C2CCCN2C(=O)c2ccc(OC)c(F)c2)c1 (stereo partly drawn)	DENV2 CPE rescue 28 (no result: Cneo AK release, PGC1a acetyl inh)
COCC(=O)N1CC2(CCN(Cc3nccs3)CC2)c2c(n(C)c3cc(OC)ccc23)[C@H]1CO	none (no result: FN deposit inh, Cneo AK release)
COc1ccc(S(=O)(=O)N(C)C[C@@H]2OCCCC[C@H](C)Oc3ccc(NS(=O)(=O)c4cn(C)cn4)cc3C(=O)N([C@@H](C)CO)C[C@H]2C)cc1	none
CN1C(=O)c2cc(NC(=O)c3cnccn3)ccc2OC[C@H]2O[C@@H](CC(=O)NCC3CCCCC3)CC[C@H]21	none (no result: PGC1a acetyl inh, F508del corr)
C[C@@H]1CN([C@@H](C)CO)C(=O)c2cc(-c3cccnc3)cnc2O[C@@H]1CN(C)Cc1ccc(-c2ccccc2)cc1	DENV2 CPE rescue 37.2 (no result: FN deposit inh)
O=C1NC[C@H](c2ccccc2)OC(=O)[C@H](Cc2ccc(F)cc2)C/C=C\C[C@@H]1CC(=O)N(CCO)Cc1ccccc1	none
CN1c2ccc(-c3cccc(C#N)c3)cc2[C@H]2[C@H](CCN2S(=O)(=O)c2ccccc2F)[C@@H]1CO	none
COC(=O)c1ccc(Sc2ccccn2)c([N+](=O)[O-])c1	DENV2 CPE rescue 87.9 (no result: Cneo AK release, PGC1a acetyl inh)
CCCC#Cc1ccc([C@@H]2[C@H]3CN(Cc4cncnc4)CCCCN3[C@H]2CO)cc1	DENV2 CPE rescue 28.7 (no result: FN deposit inh)
Cc1ccnc2c1ccc1ccccc12	none
O=[N+]([O-])c1cccc(C=Nc2cc3c(cc2Br)OCCO3)c1	DENV2 CPE rescue 44 (no result: Cneo AK release, PGC1a acetyl inh, F508del corr)
C[C@@H]1CN([C@H](C)CO)C(=O)c2cccc(NC(=O)Nc3ccc(F)cc3)c2O[C@H]1CN(C)Cc1ccc(C(=O)Nc2ccccc2N)cc1	none (no result: Cneo AK release)
C/C=C/C=C/C(=O)N1CC2(CC(c3cccc(NC(=O)/C=C/C)c3)=NO2)C[C@@H]1C(N)=O (stereo partly drawn)	DENV2 CPE rescue 29 (no result: PGC1a acetyl inh)
COc1ccc(C(C#N)CC(=O)c2ccc3c(c2)OCO3)cc1OC (stereo not drawn)	F508del corr 14 (no result: PGC1a acetyl inh)
CC(C)(C)c1ccc(-n2ncc3c2CCCC3NC(=O)CN2CCCCC2=O)cc1 (stereo not drawn)	none (no result: PGC1a acetyl inh)
COc1ccc2c3c([nH]c2c1)[C@@H](CO)N(C(=O)CN(C)C)CC31CN(Cc2ccccc2)C1	DENV2 CPE rescue 39 (no result: FN deposit inh, Cneo AK release)
CN1CCN(C(=O)C[C@H]2CC[C@H]3[C@@H](COC[C@@H](O)CN3C(=O)Cc3ccccc3)O2)CC1	none
O=C(Nc1ccccc1F)N1CC(=O)N2[C@H](CO)[C@H](c3ccc(C#Cc4ccc(F)cc4)cc3)[C@@H]2C1	DENV2 CPE rescue 27 (no result: FN deposit inh, Cneo AK release)
CCCc1cc(=O)oc2c(C)c(OC3CCCCC3=O)ccc12 (stereo not drawn)	DENV2 CPE rescue 26 (no result: PGC1a acetyl inh)
CC(C)C#Cc1ccc([C@@H]2[C@H]3CN(CC4CC4)CCCCN3[C@H]2CO)cc1	DENV2 CPE rescue 26.1 (no result: FN deposit inh)
CO[C@@H](CN(C)C(=O)c1cc(Cl)cc(Cl)c1)[C@H](C)CN(C(=O)Nc1ccc(F)cc1)[C@@H](C)CO	DENV2 CPE rescue 92
Cc1noc(C)c1NC(=O)N(C)C[C@@H]1OCCCC[C@H](C)Oc2ccc(NC(=O)NC(C)C)cc2C(=O)N([C@@H](C)CO)C[C@H]1C	none (no result: FN deposit inh)
CO[C@H]1CN(C)C(=O)c2ccc(NC(=O)Nc3cccc(F)c3)cc2OC[C@@H](C)N(C(=O)C2CC2)C[C@H]1C	none (no result: Cneo AK release, DENV2 CPE rescue)
COc1ccc(C(=O)N2CCC[C@H]2C(=O)N2CCC[C@@H]2C(=O)NCc2ccccc2)cc1F	none (no result: Cneo AK release, PGC1a acetyl inh)
Cc1nn2c(C)c(C(=O)Nc3ccccc3)cnc2c1-c1ccccc1	DENV2 CPE rescue 41.7

Screens: PubChem, Broad Institute
